In paper PMC12429009 (The FASEB Journal, 2025):
Changes are numbered by the printed parent chain. “Also recorded” adds a separate entry of the source. Where no end group is shown, it is not given here. The star is where a group is joined. 5FAM = O=C1OC2(c3ccc(O)cc3Oc3cc(O)ccc32)c2ccc(C(=O)*)cc21

Experiments:
[1] = target: T1, 14‐3‐3ζ WT (Homo sapiens, UniProt P63104); experiment: Peptide binding to 14‐3‐3ζ WT by surface plasmon resonance, effect of ATPγS; details: SPR, HBS‐P pH 7.4
T1 sequence (P63104 1-245): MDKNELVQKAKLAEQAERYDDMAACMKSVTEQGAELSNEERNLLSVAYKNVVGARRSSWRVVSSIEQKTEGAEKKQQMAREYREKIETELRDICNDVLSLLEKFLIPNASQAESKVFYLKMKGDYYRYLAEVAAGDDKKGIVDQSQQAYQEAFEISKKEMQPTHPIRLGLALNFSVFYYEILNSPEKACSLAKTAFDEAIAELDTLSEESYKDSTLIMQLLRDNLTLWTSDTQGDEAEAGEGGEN
Procedure, shortened: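 Amine coupling of recombinant 14‐3‐3ζ WT onto a CM5 chip to 4000 RU. Analyte 10 μM peptide with 10 μM to 1 mM ATPγS in HBS‐P (10 mM Na‐HEPES pH 7.4, 150 mM NaCl, 0.005% v/v Tween‐20). RU change during association and dissociation recorded. Sensorgrams fitted to a 1:1 binding model; relative response compared across ATPγS concentrations.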

[2] = target: T2, 14‐3‐3ζ Y82A (Homo sapiens, UniProt P63104, Y82A); experiment: ExoS peptide binding to Y82A by surface plasmon resonance, effect of ATPγS; details: SPR; 10 μM to 1 mM ATPγS with 10 μM peptide; HBS‐P pH 7.4; qualitative
T2 sequence (P63104 1-245 Y82A): T1 sequence (P63104 1-245) with Y82A
Procedure, shortened: (§1)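 Mutant 14‑3‑3ζ amine‑coupled to a CM5 chip at 4000 RU. ATPγS from 10 μM to 1 mM, together with 10 μM peptide, injected in HBS‑P (10 mM Na‑HEPES pH 7.4, 150 mM NaCl, 0.005% Tween‑20). RU changes on association and dissociation tracked; sensorgrams fitted to a 1:1 binding model.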

[3] = target: T1, 14‐3‐3ζ WT; experiment: LiP‐MS; type: binding; details: 500 μM ATPγS
[4] = target: T1, 14‐3‐3ζ WT; type: binding; details: FP, 25°C, 30 min; for effect on binding of mode 1 or mode 2 peptides to 14‐3‐3ζ: 1 mM ATP or ATPγS, peptide 62.5 nM, protein 8 to 0.0625 μM
Procedure, shortened: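 Untagged recombinant 14‐3‐3ζ WT apoprotein (His‐tagged, expressed in E. coli BL21 DE3, Ni‐NTA then size exclusion, TEV‐cleaved) in 50 mM Na‐HEPES pH 8.0, 150 mM NaCl, 10% glycerol. N‐terminal FAM peptides fixed at 62.5 nM, protein titrated 8 to 0.0625 μM, ±1 mM ATP or ATPγS in binding buffer. 30 min at 25°C in the dark, then anisotropy read; K_D fitted.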

[5] = target: T3, 14‐3‐3ζ R55A (Homo sapiens, UniProt P63104, R55A); experiment: ExoS peptide binding to R55A by surface plasmon resonance, effect of ATPγS; details: SPR; 10 μM to 1 mM ATPγS with 10 μM peptide; HBS‐P pH 7.4; qualitative
T3 sequence (P63104 1-245 R55A): T1 sequence (P63104 1-245) with R55A
Procedure, shortened: as §1

[6] = target: T1, 14‐3‐3ζ WT; type: binding; details: MST
Procedure, shortened: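 Labelled peptide binding by thermophoresis with recombinant, TEV‐cleaved 14‐3‐3ζ WT. Protein from 32 μM serially diluted 2‐fold with 10 μM FAM‐peptide in FP buffer (50 mM Na‐HEPES pH 8.0, 150 mM NaCl, 10% glycerol), at varied ATP concentrations. Fluorescence counts and power set per manufacturer. Standard glass capillaries; fit in instrument software.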

[7] = target: T2, 14‐3‐3ζ Y82A; experiment: ExoS peptide binding to 14‐3‐3ζ Y82A by microscale thermophoresis, effect of ATP; details: MST; different concentrations of ATP
Procedure, shortened: (§2)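 Purified untagged mutant 14‑3‑3ζ, starting at 32 μM, serially diluted 2‑fold in 10 μM FAM‑labeled peptide, in the FP binding buffer (50 mM Na‑HEPES pH 8.0, 150 mM NaCl, 10% glycerol), with ATP at several concentrations. Fluorescent counts and power set beforehand. Samples read in standard glass capillaries on a Monolith NT.115.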

[8] = target: T3, 14‐3‐3ζ R55A; experiment: ExoS peptide binding to 14‐3‐3ζ R55A by microscale thermophoresis, effect of ATP; details: MST; different concentrations of ATP
Procedure, shortened: as §2

[9] = tested on: 14‐3‐3ζ E180A; type: binding, human; details: FP; 1 mM ATP; 5FAM‐labeled ExoS peptide 62.5 nM, 25°C, 30 min
Procedure, shortened: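 Recombinant human 14‑3‑3ζ mutant, His‑tagged, expressed in E. coli BL21 DE3, purified by Ni‑NTA and size exclusion, tag removed with TEV, buffer‑exchanged into 50 mM Na‑HEPES pH 8.0, 150 mM NaCl, 10% glycerol. N‑terminal FAM‑peptide held at 62.5 nM, protein titrated 8 to 0.0625 μM, 1 mM ATP in binding buffer. 25°C, dark, 30 min; anisotropy change read; K_D fitted.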

[10] = target: T4, 14-3-3ζ WT (human, UniProt P63104 1-245); experiment: fluorescence polarisation
T4 sequence (looked up): T1 sequence (P63104 1-245)

[11] = target: T5, 14-3-3ζ E180A (human, UniProt P63104 1-245, E180A); experiment: fluorescence polarisation
T5 sequence (looked up): T1 sequence (P63104 1-245) with E180A

[12] = target: T6, 14-3-3ζ Y82A (human, UniProt P63104 1-245, Y82A); experiment: MST
T6 sequence (looked up): T1 sequence (P63104 1-245) with Y82A

[13] = target: T7, 14-3-3ζ R55A (human, UniProt P63104 1-245, R55A); experiment: MST
T7 sequence (looked up): T1 sequence (P63104 1-245) with R55A

[14] = tested on: 14‐3‐3τ; details: cited from earlier work

Molecule: Nc1ncnc2c1ncn2[C@@H]1O[C@H](CO[P@](=O)(O)O[P@](=O)(O)O[P@@](=O)(O)S)[C@@H](O)[C@H]1O [ATPγS]
- effect on binding of nonphosphopeptide ExoS to ζWT ([1]; 10 μM to 1 mM ATPγS with 10 μM peptide, qualitative): definitive decrease; also recorded: concentration‐dependent inhibition
- effect on binding of mode 2 phosphopeptide to 14‐3‐3ζ WT ([1]; 1 mM ATPγS): did not show any effect
- effect on binding of nonphosphopeptide ExoS to Y82A [2]: definitive decrease
- ATP binding site suggested by LiP‐MS [3]: 81–91 residues which are part of the dimer interface, were exclusively protected by ATPγS
- protection against Proteinase K cleavage (SDS PAGE) ([3]; 25°C, 30 min, Proteinase K 1:100, 1 min at 25°C): protects the protein against proteolytic cleavage
- Log2 fold change of conformotypic peptide, ATPγS bound versus unbound ([3]; peptide YDDMAAC (19–25), C_SEMI, adjusted p 2.49E‐02): −1.0
- Log2 fold change of conformotypic peptide, ATPγS bound versus unbound ([3]; peptide YDDMAACMK (19–27), FULL_TRP, adjusted p 6.47E‐03): 1.8
- effect on binding of mode 1 or mode 2 peptides to 14‐3‐3ζ [4]: no effect
- effect on binding of nonphosphopeptide ExoS to R55A [5]: definitive decrease

Molecule: Nc1ncnc2c1ncn2[C@@H]1O[C@H](COP(=O)(O)OP(=O)(O)OP(=O)(O)O)[C@@H](O)[C@H]1O [ATP]
- type of inhibition of ExoS peptide binding ([6]; 14‐3‐3ζ WT, ATP at the dimer interface): as a non‐competitive inhibitor by binding to the dimer interface
- effect on binding of phosphopeptide to ζWT ([6]; FAM‐labeled peptide): did not show any effect
- effect on binding of ExoS peptide to ζWT ([6]; different concentrations of ATP): the binding of nonphosphorylated ExoS peptide decreased in the presence of ATP; also recorded: concentration‐dependent inhibition
- ATP binding site suggested by LiP‐MS [3]: there is a second ATP binding site at the dimer interface
- effect on binding of mode 1 or mode 2 peptides to 14‐3‐3ζ [4]: no effect
- effect on binding of ExoS peptide to 14‐3‐3ζ WT ([4]; 1 mM ATP, 5FAM‐labeled ExoS peptide 62.5 nM): marginally but reproducibly decreased
- effect on binding of ExoS peptide to Y82A [7]: did not affect the binding
- effect on binding of ExoS peptide to R55A [8]: did not affect the binding
- effect on binding of ExoS peptide to E180A mutant [9]: marginally but reproducibly decreased

Molecule: 5FAM-QGLLDALDLAS [FAM-labeled nonphosphorylated ExoS peptide (5FAM-QGLLDALDLAS)]
- binding result [10]: binds
- binding result [11]: binds
- binding result [12]: binds
- binding result [13]: binds

B1: 14‐3‐3τ: 14‐3‐3 tau paralog (protein, UniProt P27348 1-245, looked up)
14-3-3 protein theta: MEKTELIQKAKLAEQAERYDDMATCMKAVTEQGAELSNEERNLLSVAYKNVVGGRRSAWRVISSIEQKTDTSDKKLQLIKDYREKVESELRSICTTVLELLDKYLIANATNPESKVFYLKMKGDYFRYLAEVACGDDRKQTIDNSQGAYQEAFDISKKEMQPTHPIRLGLALNFSVFYYEILNNPELACTLAKTAFDEAIAELDTLNEDSYKDSTLIMQLLRDNLTLWTSDSAGEECDAAEGAEN
- ATP/ADP exchange activity [14]: has an ATP/ADP exchange activity
